# Experimental data from different studies.
# ADRA2C: Alpha-2C adrenergic receptor (ADRA2C, Homo sapiens, UniProt P18825)
# PDE3A: cGMP-inhibited 3',5'-cyclic phosphodiesterase 3A (PDE3A, Homo sapiens, UniProt Q14432)
Compound,target,test,setting,inhibition [%]
COc1cc(Nc2ncc(F)c(Nc3ccc4c(n3)NC(=O)C(C)(C)O4)n2)cc(OC)c1OC,"Eukaryotic translation initiation factor 2-alpha kinase 1 (EIF2AK1, Homo sapiens, UniProt Q9BQI3)","binding, competition with immobilised ligand",10 µM,38
COCc1c(-c2cc3cc(C)cc(OC)c3s2)c2c(N)ncnn2c1CN1CCNC(=O)C1,ADRA2C,"ligand displacement, radioligand",10 µM,31
Clc1ccc2c(C3CCN(CCc4c[nH]c5ccccc45)CC3)c[nH]c2c1,PDE3A,"enzyme activity, inhibitor",10 µM,-1
Cn1cc(-c2cccc(N3CCc4c(sc5c4CC(C)(C)C5)C3=O)c2CO)cc(Nc2ccncn2)c1=O,"Phosphatidylinositol 3-kinase catalytic subunit type 3 (PIK3C3, Homo sapiens, UniProt Q8NEB9)","enzyme activity, inhibitor",1 µM,0
C[C@H](C(=O)N[C@H]1COc2ccccc2[C@@H]1S(C)(=O)=O)c1ccc(F)cc1,PDE3A,"cell-free assay, inhibitor",10 µM,-9
CCN(CC)CCCC[C@H](NC(=O)[C@H](CC(C)C)NC(=O)[C@H](C)NC(=O)[C@H](Cc1ccccc1)NC(=O)c1ccc(C(C)(C)C)cc1)C(=O)N[C@@H](CO)C(=O)OC,"Nociceptin receptor (OPRL1, Homo sapiens, UniProt P41146)","ligand displacement, radioligand",10 µM,23
CN(C)C(=O)COC(=O)Cc1ccc(OC(=O)c2ccc(NC(=N)N)cc2)cc1,"Ataxin-3 (ATXN3, Homo sapiens, UniProt P54252)","enzyme activity, inhibitor",10 µM,3
c1ccc(C(NCCNC(c2ccccc2)c2ccccc2)c2ccccc2)cc1,PDE3A,"cell-free assay, inhibitor",10 µM,0
C#Cc1n[nH]c2c(-c3cn([C@@H](C)c4ccccc4)c(=O)[nH]c3=O)cc(F)cc12,"Leucine-rich repeat serine/threonine-protein kinase 2 (LRRK2, Homo sapiens, UniProt Q5S007)","enzyme activity, inhibitor",0.1 µM,3.8
O=C(Nc1cccnn1)N1CCN([C@@H]2CCOc3cc(C(F)(F)F)ccc32)CC1,ADRA2C,cell-free assay,20 µM,23
C#Cc1n[nH]c2c(-c3cn([C@@H](C)c4ccccn4)c(=O)[nH]c3=O)cc(F)cc12,"Mitogen-activated protein kinase 14 (MAPK14, Homo sapiens, UniProt Q16539)","enzyme activity, inhibitor",0.1 µM,4
Cn1cc(-c2cc(F)cc(N3CCn4c(cc5c4CCCC5)C3=O)c2CO)cc(Nc2ccc(N3CCN(C4COC4)CC3)cn2)c1=O,"Serine/threonine-protein kinase TAO2 (TAOK2, Homo sapiens, UniProt Q9UL54)","enzyme activity, inhibitor",0.1 µM,7
